# Legend:
# Type in all cases: functional, cell-based
# [1] = biological target: T1, P2Y purinoceptor 2 (Mus musculus, UniProt P35383); assay: (§1) Antagonist activity at mouse P2Y2 receptor expressed in NG108-15 hybrid cells assessed as inhibition of 1 uM UTP-induced intracellular calcium release preincubated 30 mins before UTP challenge by fluorescence assay
# In short: (§2)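 Oregon Green-loaded NG108-15 cells in Krebs–HEPES pH 7.4, 17,000 cells/well, preincubated at 37 °C for at least 30 min with two concentrations of test compound. UTP agonist then injected, and the inhibition of the intracellular Ca2+ fluorescence rise was measured at 520 nm. Quadruplicate determinations.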
# [2] = biological target: P2Y purinoceptor 2 (Mus musculus) (UniProt P35383); assay: as §1; in short: as §2
# Sequence of P2Y purinoceptor 2 (Mus musculus) (P35383 whole entry): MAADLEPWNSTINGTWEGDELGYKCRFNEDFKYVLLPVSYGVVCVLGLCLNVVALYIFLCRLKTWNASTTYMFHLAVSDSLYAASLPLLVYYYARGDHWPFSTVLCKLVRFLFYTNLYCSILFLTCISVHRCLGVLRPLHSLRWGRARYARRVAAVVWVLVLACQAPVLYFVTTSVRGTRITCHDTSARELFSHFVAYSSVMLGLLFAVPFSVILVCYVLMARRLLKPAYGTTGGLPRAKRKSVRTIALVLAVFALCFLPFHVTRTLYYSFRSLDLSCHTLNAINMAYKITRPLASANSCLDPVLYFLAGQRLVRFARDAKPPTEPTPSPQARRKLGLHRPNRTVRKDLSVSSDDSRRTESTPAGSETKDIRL
# [3] = biological target: T1, P2Y purinoceptor 2; assay: Agonist activity at mouse P2Y2 receptor expressed in NG108-15 hybrid cells assessed as increase in intracellular calcium release by fluorescence assay
# In short: (§3)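 NG108-15 cells (mouse neuroblastoma × rat glioma; endogenous P2Y2, no P2Y4) grown in DMEM with 10% FBS, penicillin/streptomycin and HAT. Cells loaded 1 h at 25 °C with shaking, with the Ca2+ fluorophore Oregon Green. Cells rinsed twice in Krebs–HEPES pH 7.4 and plated at 17,000 cells/well. Compound in buffer injected, then fluorescence read at 520 nm over 60 × 0.4 s. Quadruplicate points.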
# [4] = biological target: P2Y purinoceptor 2 (Mus musculus) (UniProt P35383); assay: Agonist activity at mouse P2Y2 receptor expressed in NG108-15 hybrid cells assessed as increase in intracellular calcium release at 100 uM by fluorescence assay relative to UTP; in short: as §3
# [5] = biological target: T1, P2Y purinoceptor 2; assay: Antagonist activity at mouse P2Y2 receptor expressed in NG108-15 hybrid cells assessed as inhibition of 3 uM UTP-induced intracellular calcium release preincubated 30 mins before UTP challenge by fluorescence assay; in short: as §2
# T1 sequence (P35383 whole entry): as above
structure (smiles),measurement,setting,value
O=c1ccn(COCCCOP(=O)(O)O)c(=O)[nH]1,IC50,[1],338 µM
O=c1ccn(CCCCCOP(=O)(O)O)c(=O)[nH]1,IC50,[1],267 µM
O=c1ccn(COCCOP(=O)(O)OP(=O)(O)OP(=O)(O)O)c(=O)[nH]1,inhibition,[2],16%
same,IC50,[1],> 500 µM
O=c1ccn([C@@H]2O[C@H](COP(=O)(O)OP(=O)(O)OP(=O)(O)O)[C@@H](O)[C@H]2O)c(=O)[nH]1 [URIDINE TRIPHOSPHATE],EC50,[3],1.26 µM
same,IC50,[1],1.51 µM
same,Activity,[4],40%
O=c1ccn(CCCCCP(=O)(O)OP(=O)(O)OP(=O)(O)O)c(=O)[nH]1,IC50,[1],166 µM
O=c1ccn(CCOP(=O)(O)OP(=O)(O)OP(=O)(O)O)c(=O)[nH]1,inhibition,[2],60%
same,IC50,[1]; ng108-15,≤ 500 µM
O=c1ccn(CCCCCOP(=O)(O)OP(=O)(O)OP(=O)(O)O)c(=O)[nH]1,inhibition,[2],50%
same,IC50,[1],500 µM
O=c1ccn(COCCOP(=O)(O)O)c(=O)[nH]1,inhibition,[2],16%
same,IC50,[1],> 500 µM
O=c1ccn(CCCCOP(=O)(O)OP(=O)(O)OP(=O)(O)O)c(=O)[nH]1,IC50,[5],596 µM
O=c1ccn(COCCCOP(=O)(O)OP(=O)(O)OP(=O)(O)O)c(=O)[nH]1,IC50,[1],264 µM
O=c1ccn(CCCCOP(=O)(O)O)c(=O)[nH]1,inhibition,[2],60%
same,IC50,[1]; ng108-15,≤ 500 µM
O=c1ccn(CCOP(=O)(O)O)c(=O)[nH]1,inhibition,[2],22%
same,IC50,[1],> 500 µM
O=c1ccn(CCCCCP(=O)(O)OP(=O)(O)O)c(=O)[nH]1,inhibition,[2],55%
same,IC50,[1],500 µM
O=c1ccn(CCCCP(=O)(O)OP(=O)(O)OP(=O)(O)O)c(=O)[nH]1,IC50,[1],92 µM
O=c1ccn(CCCP(=O)(O)OP(=O)(O)OP(=O)(O)O)c(=O)[nH]1,inhibition,[2],52%
same,IC50,[1],500 µM

# From ChEMBL document CHEMBL1154081, “Synthesis of uracil nucleotide analogs with a modified, acyclic ribose moiety as P2Y(2) receptor antagonists” (Bioorg Med Chem, 2009)
